According to ChEMBL document CHEMBL3779805, “Orally bioavailable pyridine and pyrimidine-based Factor XIa inhibitors: Discovery of the methyl N-phenyl carbamate P2 prime group” (Bioorg Med Chem, 2016):
Each block holds one compound with its values, some of them ahead of it.

Legend:
[1] = Half life in beagle dog plasma at 0.19 mg/kg, iv and 0.19 mg/kg, po by LC-MS/MS method; type: ADME, organism-based, Canis lupus familiaris
How it was run: (§1)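 Dogs dosed iv and po in N-in-1 (cassette) format. The same vehicle was used for both routes: 70% water, 10% ethanol, 10% dimethylacetamide, 10% polypropylene glycol.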

[2] = Volume of distribution at steady state in beagle dog plasma at 0.19 mg/kg, iv and 0.19 mg/kg, po by LC-MS/MS method; type: ADME, organism-based, Canis lupus familiaris; conditions: read-out: Vdss; how it was run: as §1
[3] = Clearance in beagle dog plasma at 0.19 mg/kg, iv and 0.19 mg/kg, po administered in cassette format by LC-MS/MS method; type: ADME, organism-based, Canis lupus familiaris; how it was run: as §1
Plasma = assay: Anticoagulant activity in human plasma assessed as concentration required for 50% increase in activated partial thromboplastin time by automated coagulation analyzer; type: functional
How it was run: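 aPTT clotting assay in pooled normal human plasma on an automated coagulation analyzer with commercial reagents. EC1.5x is the inhibitor plasma concentration giving a 50% increase in clotting time over the no-inhibitor control.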

[4] = Oral bioavailability in beagle dog plasma at 0.19 mg/kg by LC-MS/MS method; type: ADME, organism-based, Canis lupus familiaris; how it was run: as §1
Coagulation factor XI = Coagulation factor XI (Homo sapiens, UniProt P03951)
Chain of Coagulation factor XI (P03951 19-387 limits assumed): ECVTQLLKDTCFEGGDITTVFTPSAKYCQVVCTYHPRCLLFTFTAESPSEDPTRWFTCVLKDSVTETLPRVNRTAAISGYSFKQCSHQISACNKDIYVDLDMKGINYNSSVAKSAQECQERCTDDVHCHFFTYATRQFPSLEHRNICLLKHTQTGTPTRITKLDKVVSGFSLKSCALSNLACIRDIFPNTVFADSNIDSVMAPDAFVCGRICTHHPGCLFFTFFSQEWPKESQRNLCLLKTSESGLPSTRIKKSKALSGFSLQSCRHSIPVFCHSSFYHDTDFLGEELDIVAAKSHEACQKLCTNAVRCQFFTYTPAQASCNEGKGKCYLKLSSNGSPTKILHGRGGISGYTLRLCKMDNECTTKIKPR
Chain of Coagulation factor XI (P03951 388-625 limits assumed): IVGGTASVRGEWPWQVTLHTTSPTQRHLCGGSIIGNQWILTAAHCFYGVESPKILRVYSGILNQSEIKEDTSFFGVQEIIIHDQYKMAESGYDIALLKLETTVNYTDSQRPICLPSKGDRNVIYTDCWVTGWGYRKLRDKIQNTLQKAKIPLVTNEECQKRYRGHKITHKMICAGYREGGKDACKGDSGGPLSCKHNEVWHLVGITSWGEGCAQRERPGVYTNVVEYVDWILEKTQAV

[5] = AUC in beagle dog plasma at 0.19 mg/kg, iv and 0.19 mg/kg, po by LC-MS/MS method; type: ADME, organism-based, Canis lupus familiaris; how it was run: as §1
[6] = AUC in beagle dog plasma at 0.4 mg/kg, iv and 0.8 mg/kg, po by LC-MS/MS method; type: ADME, organism-based, Canis lupus familiaris; how it was run: as §1
[7] = Oral bioavailability in beagle dog plasma at 0.8 mg/kg by LC-MS/MS method; type: ADME, organism-based, Canis lupus familiaris; how it was run: as §1
[8] = Volume of distribution at steady state in beagle dog plasma at 0.4 mg/kg, iv and 0.8 mg/kg, po by LC-MS/MS method; type: ADME, organism-based, Canis lupus familiaris; conditions: read-out: Vdss; how it was run: as §1
[9] = Clearance in beagle dog plasma at 0.4 mg/kg, iv and 0.8 mg/kg, po administered in cassette format by LC-MS/MS method; type: ADME, organism-based, Canis lupus familiaris; how it was run: as §1
[10] = Half life in beagle dog plasma at 0.4 mg/kg, iv and 0.8 mg/kg, po by LC-MS/MS method; type: ADME, organism-based, Canis lupus familiaris; how it was run: as §1
Plasma kallikrein = Plasma kallikrein (Homo sapiens, UniProt P03952); assay: Inhibition of human plasma kallikrein assessed as reduction in release of p-nitroaniline after 10 to 120 mins by Michaelis-Menten equation analysis; type: cell-free
Chain of Plasma kallikrein (P03952 20-390 limits assumed): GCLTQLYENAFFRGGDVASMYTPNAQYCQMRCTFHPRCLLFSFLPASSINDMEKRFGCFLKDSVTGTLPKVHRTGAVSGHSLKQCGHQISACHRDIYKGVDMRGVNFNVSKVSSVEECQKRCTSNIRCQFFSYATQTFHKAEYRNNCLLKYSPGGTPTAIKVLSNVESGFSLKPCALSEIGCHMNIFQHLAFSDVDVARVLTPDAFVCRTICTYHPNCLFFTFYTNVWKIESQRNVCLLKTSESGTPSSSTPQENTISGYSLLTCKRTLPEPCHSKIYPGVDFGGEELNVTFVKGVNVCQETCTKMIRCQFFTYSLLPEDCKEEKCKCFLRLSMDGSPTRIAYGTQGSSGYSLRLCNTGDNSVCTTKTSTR
Chain of Plasma kallikrein (P03952 391-638 limits assumed): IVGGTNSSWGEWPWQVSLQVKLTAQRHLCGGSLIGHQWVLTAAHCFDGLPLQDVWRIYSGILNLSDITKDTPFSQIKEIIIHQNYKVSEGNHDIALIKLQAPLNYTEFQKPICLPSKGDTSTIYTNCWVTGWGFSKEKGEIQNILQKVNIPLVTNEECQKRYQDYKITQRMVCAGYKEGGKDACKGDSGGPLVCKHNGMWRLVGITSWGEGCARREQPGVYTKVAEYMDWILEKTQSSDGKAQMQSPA
How it was run: (§2)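 Purified human enzymes with commercial synthetic peptide substrates. IC50 from 4–11 inhibitor concentrations, run in duplicate at a fixed substrate concentration (standard error <20%). Ki = IC50/(1+S/Km), assuming competitive inhibition.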

Canis familiaris [11] = assay: AUC in beagle dog plasma at 1 mg/kg, po dosed in discrete format by LC-MS/MS method; type: ADME, organism-based, Canis lupus familiaris; conditions: in vivo
How it was run: (§3)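 Discrete oral dosing in dog at 1 mpk. Oral vehicle: 70% PEG400, 20% TPGS, 10% ethanol.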

Canis familiaris [12] = assay: Clearance in beagle dog plasma at 0.25 mg/kg, iv and 0.2 mg/kg, po administered in cassette format by LC-MS/MS method; type: ADME, organism-based, Canis lupus familiaris; conditions: in vivo; how it was run: as §1
Trypsin = Trypsin (Homo sapiens, UniProt P07477+P07478+P35030); assay: Inhibition of human coagulation trypsin assessed as reduction in release of p-nitroaniline after 10 to 120 mins by Michaelis-Menten equation analysis; type: protein assay; how it was run: as §2
[13] = Volume of distribution at steady state in beagle dog plasma at 0.25 mg/kg, iv and 0.2 mg/kg, po by LC-MS/MS method; type: ADME, organism-based, Canis lupus familiaris; conditions: read-out: Vdss; how it was run: as §1
[14] = Half life in beagle dog plasma at 0.25 mg/kg, iv and 0.2 mg/kg, po by LC-MS/MS method; type: ADME, organism-based, Canis lupus familiaris; how it was run: as §1
[15] = Inhibition of human […] chymotrypsin assessed as reduction in release of p-nitroaniline after 10 to 120 mins by Michaelis-Menten equation analysis
[16] = molecular target: Urokinase-type plasminogen activator (Homo sapiens, UniProt P00749); assay: Inhibition of human urokinase assessed as reduction in release of p-nitroaniline after 10 to 120 mins by Michaelis-Menten equation analysis; how it was run: as §2
Coagulation factor VII = molecular target: T1, Coagulation factor VII (Homo sapiens, UniProt P08709); assay: Inhibition of human coagulation factor 7a assessed as reduction in release of p-nitroaniline after 10 to 120 mins by Michaelis-Menten equation analysis; how it was run: as §2
T1 sequence (P08709 whole entry): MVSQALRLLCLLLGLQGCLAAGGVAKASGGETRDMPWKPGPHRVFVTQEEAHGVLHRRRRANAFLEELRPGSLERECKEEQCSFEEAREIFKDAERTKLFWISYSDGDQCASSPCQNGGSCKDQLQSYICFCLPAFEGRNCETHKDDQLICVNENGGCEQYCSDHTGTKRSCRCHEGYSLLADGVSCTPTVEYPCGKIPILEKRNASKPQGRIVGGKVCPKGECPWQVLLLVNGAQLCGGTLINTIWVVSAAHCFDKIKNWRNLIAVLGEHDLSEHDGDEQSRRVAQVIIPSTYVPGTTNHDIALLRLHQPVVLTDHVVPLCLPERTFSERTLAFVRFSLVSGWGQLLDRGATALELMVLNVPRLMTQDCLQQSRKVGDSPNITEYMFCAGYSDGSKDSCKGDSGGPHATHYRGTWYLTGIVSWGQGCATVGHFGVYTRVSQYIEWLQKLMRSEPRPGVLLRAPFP

Prothrombin = Prothrombin (Homo sapiens, UniProt P00734); assay: Inhibition of human coagulation thrombin assessed as reduction in release of p-nitroaniline after 10 to 120 mins by Michaelis-Menten equation analysis; how it was run: as §2
Plasminogen = Plasminogen (Homo sapiens, UniProt P00747); assay: Inhibition of human plasmin assessed as reduction in release of p-nitroaniline after 10 to 120 mins by Michaelis-Menten equation analysis; how it was run: as §2
Chain of Plasminogen (P00747 97-580 limits assumed): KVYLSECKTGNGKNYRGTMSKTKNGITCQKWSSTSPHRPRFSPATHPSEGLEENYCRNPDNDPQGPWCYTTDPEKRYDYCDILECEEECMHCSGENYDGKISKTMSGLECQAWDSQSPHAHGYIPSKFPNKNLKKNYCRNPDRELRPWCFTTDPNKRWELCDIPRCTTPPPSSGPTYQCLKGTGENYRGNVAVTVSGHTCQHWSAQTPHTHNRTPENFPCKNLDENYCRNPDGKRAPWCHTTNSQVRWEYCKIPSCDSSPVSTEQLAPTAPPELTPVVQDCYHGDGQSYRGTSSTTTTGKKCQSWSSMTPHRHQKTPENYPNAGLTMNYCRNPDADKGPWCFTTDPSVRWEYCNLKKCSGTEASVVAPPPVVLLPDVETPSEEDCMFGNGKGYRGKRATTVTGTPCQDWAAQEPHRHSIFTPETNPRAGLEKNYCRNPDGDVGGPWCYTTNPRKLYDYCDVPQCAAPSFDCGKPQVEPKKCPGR
Chain of Plasminogen (P00747 581-810 limits assumed): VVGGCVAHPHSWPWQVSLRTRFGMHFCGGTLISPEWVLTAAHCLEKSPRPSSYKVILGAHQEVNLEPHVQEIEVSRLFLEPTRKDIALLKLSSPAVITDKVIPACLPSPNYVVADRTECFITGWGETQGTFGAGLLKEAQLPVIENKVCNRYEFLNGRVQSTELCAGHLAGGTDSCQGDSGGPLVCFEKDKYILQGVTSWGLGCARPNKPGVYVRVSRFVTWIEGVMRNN

Canis familiaris [17] = assay: Oral bioavailability in beagle dog plasma at 1 mg/kg dosed in discrete format by LC-MS/MS method; type: ADME, organism-based, Canis lupus familiaris; conditions: in vivo; how it was run: as §3
[18] = Oral bioavailability in beagle dog plasma at 0.2 mg/kg by LC-MS/MS method; type: ADME, organism-based, Canis lupus familiaris; how it was run: as §1
Coagulation factor X = Coagulation factor X (Homo sapiens, UniProt P00742); assay: Inhibition of human coagulation factor 10a assessed as reduction in release of p-nitroaniline after 10 to 120 mins by Michaelis-Menten equation analysis; how it was run: as §2
Chain of Coagulation factor X (P00742 41-179 limits assumed): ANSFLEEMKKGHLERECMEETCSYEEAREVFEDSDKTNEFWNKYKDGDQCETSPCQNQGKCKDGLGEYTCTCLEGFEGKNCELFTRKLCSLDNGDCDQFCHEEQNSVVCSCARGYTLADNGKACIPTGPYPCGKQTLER
Chain of Coagulation factor X (P00742 235-488 limits assumed): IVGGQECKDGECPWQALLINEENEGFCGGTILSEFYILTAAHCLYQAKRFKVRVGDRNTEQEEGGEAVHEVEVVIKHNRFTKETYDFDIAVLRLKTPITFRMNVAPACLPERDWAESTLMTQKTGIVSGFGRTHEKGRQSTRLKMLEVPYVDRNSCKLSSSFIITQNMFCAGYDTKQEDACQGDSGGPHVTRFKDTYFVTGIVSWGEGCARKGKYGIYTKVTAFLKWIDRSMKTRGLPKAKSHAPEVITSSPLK

[19] = molecular target: Tissue-type plasminogen activator (Homo sapiens, UniProt P00750); assay: Inhibition of human TPA assessed as reduction in release of p-nitroaniline after 10 to 120 mins by Michaelis-Menten equation analysis; how it was run: as §2
Chain of Tissue-type plasminogen activator (P00750 whole entry): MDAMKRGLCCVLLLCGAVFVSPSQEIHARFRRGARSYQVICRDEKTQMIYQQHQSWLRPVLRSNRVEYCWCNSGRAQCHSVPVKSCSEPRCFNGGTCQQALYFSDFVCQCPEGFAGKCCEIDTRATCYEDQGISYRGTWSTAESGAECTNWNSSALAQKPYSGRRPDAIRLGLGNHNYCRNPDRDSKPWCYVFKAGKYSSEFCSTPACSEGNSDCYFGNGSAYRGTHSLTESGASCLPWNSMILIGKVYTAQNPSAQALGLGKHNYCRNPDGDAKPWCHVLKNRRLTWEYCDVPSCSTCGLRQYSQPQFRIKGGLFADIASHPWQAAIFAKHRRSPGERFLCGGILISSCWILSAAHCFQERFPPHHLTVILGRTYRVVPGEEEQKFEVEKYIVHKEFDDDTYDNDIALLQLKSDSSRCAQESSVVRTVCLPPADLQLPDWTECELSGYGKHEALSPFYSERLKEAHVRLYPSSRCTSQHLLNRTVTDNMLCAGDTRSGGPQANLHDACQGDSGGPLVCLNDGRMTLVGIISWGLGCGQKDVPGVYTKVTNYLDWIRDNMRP

[20] = AUC in beagle dog plasma at 0.25 mg/kg, iv and 0.2 mg/kg, po by LC-MS/MS method; type: ADME, organism-based, Canis lupus familiaris; how it was run: as §1
[21] = molecular target: Vitamin K-dependent protein C (Homo sapiens, UniProt P04070); assay: Inhibition of human activated protein C assessed as reduction in release of p-nitroaniline after 10 to 120 mins by Michaelis-Menten equation analysis; how it was run: as §2
Chain of Vitamin K-dependent protein C (P04070 43-197 limits assumed): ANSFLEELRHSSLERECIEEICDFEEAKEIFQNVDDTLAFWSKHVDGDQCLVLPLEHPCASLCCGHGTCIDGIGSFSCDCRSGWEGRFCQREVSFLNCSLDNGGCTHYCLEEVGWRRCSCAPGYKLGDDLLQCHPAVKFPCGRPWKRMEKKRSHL
Chain of Vitamin K-dependent protein C (P04070 212-461 limits assumed): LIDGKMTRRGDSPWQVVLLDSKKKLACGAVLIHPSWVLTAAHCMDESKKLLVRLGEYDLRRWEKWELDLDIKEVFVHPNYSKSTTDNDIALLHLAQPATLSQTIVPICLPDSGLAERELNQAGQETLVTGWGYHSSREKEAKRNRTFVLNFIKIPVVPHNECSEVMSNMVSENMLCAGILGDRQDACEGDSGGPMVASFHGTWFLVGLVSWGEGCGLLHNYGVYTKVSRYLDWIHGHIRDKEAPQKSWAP

half-life [1]: 3.7 h
Vd [2]: 1.6 L/kg
clearance [3]: 5.6 mL/min/kg
bioavailability [4]: 34%
Ki (Coagulation factor XI): 0.011 µM
AUC [5]: 0.28 µM·h
Compound: COC(=O)Nc1ccc(-c2cc([C@H](Cc3ccccc3)NC(=O)/C=C/c3cc(Cl)ccc3-n3cnnn3)ccn2)cc1
EC1.5 (Plasma): 26 µM

AUC [6]: 0.01 µM·h
bioavailability [7]: < 1%
Vd [8]: 0.8 L/kg
clearance [9]: 0.283 mL/min/kg
Ki (Coagulation factor XI): 0.0024 µM
half-life [10]: 1.1 h
Compound: COC(=O)Nc1ccc(-c2cc([C@H](Cc3ccccc3)NC(=O)[C@H]3CC[C@H](CN)CC3)[nH]c(=O)c2)cc1
EC1.5 (Plasma): 0.4 µM

Ki (Plasma kallikrein): 1.85 µM
AUC (Canis familiaris [11]): 1.878 µM·h
clearance (Canis familiaris [12]): 6.1 mL/min/kg
Ki (Trypsin): > 6.218 µM
Vd [13]: 3.9 L/kg
half-life [14]: 8 h
Ki [15]: 29.5 µM
Ki [16]: > 29.7 µM
Ki (Coagulation factor VII): > 13.4 µM
Ki (Prothrombin): > 13.3 µM
Ki (Plasminogen): 12.5 µM
F (Canis familiaris [17]): 53%
bioavailability [18]: 34%
Ki (Coagulation factor XI): 0.023 µM
Ki (Coagulation factor X): 1.13 µM
Ki [19]: 10.5 µM
AUC [20]: 0.267 µM·h
Ki [21]: > 30.2 µM
Compound: COC(=O)Nc1ccc(-c2ccnc([C@H](Cc3ccccc3)NC(=O)/C=C/c3cc(Cl)ccc3-n3cnnn3)c2)cc1
EC1.5 (Plasma): >40 µM
